Measured values from article PMC11406655 (Therapeutic Advances in Hematology, 2024).
Where “and” joins values, the source holds several entries; their conditions need not be identical. Equal values may be shown once.

Tests used:
[1] = test system: patients with relapsed and/or refractory MDS, CMML, or AML; assay: Clinical response per International Working Group criteria, PFS and OS; type: in vivo, human
[2] = test system: patients with relapsed and/or refractory MDS, CMML, or AML; assay: Safety: adverse events, dose-limiting toxicities and deaths; type: in vivo, human
How it was run: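 Open-label, multicenter part 1 in adults with relapsed/refractory MDS, CMML or secondary AML. The 300 mg dose-expansion cohort took the test compound orally once daily with water only, at about the same time (±4 h), on every day of 28-day cycles. Deaths were split into ⩽30 days or >30 days after the last dose. The analysis covered all patients given at least one dose.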

Question: Which “Best overall response: CR” value ([1]; 300 mg once daily oral, n = 17) does the source give for `CC(=O)N1CCC(Nc2cc(C(=O)NC[C@H](O)CN3CCc4ccccc4C3)ncn2)CC1` [GSK3326595] here?
Answer: 0 n (%)

Question: What about the “Best overall response: Disease progression” value ([1]; 300 mg once daily oral, n = 17) of the same molecule?
Answer: 9 (53) n (%)

Question: What about the “Best overall response: HI” value ([1]; 300 mg once daily oral, n = 17) of the same molecule?
Answer: 0 n (%)

Question: And the “Best overall response: Not evaluable” value ([1]; 300 mg once daily oral, n = 17)?
Answer: 3 (18) n (%)

Question: What about the “Best overall response: PR” value ([1]; 300 mg once daily oral, n = 17) of the same molecule?
Answer: 0 n (%)

Question: What about the “Best overall response: SD” value ([1]; 300 mg once daily oral, n = 17) of the same molecule?
Answer: 4 (24) n (%)

Question: And the “Best overall response: SD lasting <8 weeks” value ([1]; 300 mg once daily oral, n = 17)?
Answer: 2 (12) n (%)

Question: And the “Best overall response: SD lasting ⩾8 weeks” value ([1]; 300 mg once daily oral, n = 17)?
Answer: 2 (12) n (%)

Question: What about the “Best overall response: mCR” value ([1]; 300 mg once daily oral, n = 17) of the same molecule?
Answer: 1 (6) n (%)

Question: What about the “Clinical benefit rate (CR + mCR + PR + SD ⩾8 weeks + HI)” value ([1]; 300 mg once daily oral, n = 17) of the same molecule?
Answer: 3 (18) n (%)

Question: What about the “Overall response rate (CR + mCR + PR)” value ([1]; 300 mg once daily oral, n = 17) of the same molecule?
Answer: 1 (6) n (%)

Question: And the “Best overall response: CR” value ([1]; 400 mg once daily oral, n = 13)?
Answer: 0 n (%)

Question: And the “Best overall response: Disease progression” value ([1]; 400 mg once daily oral, n = 13)?
Answer: 4 (31) n (%)

Question: What about the “Best overall response: HI” value ([1]; 400 mg once daily oral, n = 13) of the same molecule?
Answer: 0 n (%)

Question: And the “Best overall response: Not evaluable” value ([1]; 400 mg once daily oral, n = 13)?
Answer: 4 (31) n (%)

Question: What about the “Best overall response: PR” value ([1]; 400 mg once daily oral, n = 13) of the same molecule?
Answer: 0 n (%)

Question: And the “Best overall response: SD” value ([1]; 400 mg once daily oral, n = 13)?
Answer: 5 (38) n (%)

Question: What about the “Best overall response: SD lasting <8 weeks” value ([1]; 400 mg once daily oral, n = 13) of the same molecule?
Answer: 3 (23) n (%)

Question: And the “Best overall response: SD lasting ⩾8 weeks” value ([1]; 400 mg once daily oral, n = 13)?
Answer: 2 (15) n (%)

Question: What about the “Best overall response: mCR” value ([1]; 400 mg once daily oral, n = 13) of the same molecule?
Answer: 0 n (%)

Question: And the “Clinical benefit rate (CR + mCR + PR + SD ⩾8 weeks + HI)” value ([1]; 400 mg once daily oral, n = 13)?
Answer: 2 (15) n (%)

Question: And the “Duration of complete marrow remission” value ([1]; 1 patient, plain language summary)?
Answer: approximately 8 months

Question: What about the “Clinical benefit rate (CR + mCR + PR + SD ⩾8 weeks + HI)” value ([1]; Total, 400 or 300 mg once daily oral, N = 30) of the same molecule?
Answer: 5 (17) n (%)

Question: And the “Best overall response: CR” value ([1]; Total, N = 30)?
Answer: 0 n (%)

Question: What about the “Best overall response: Disease progression” value ([1]; Total, N = 30) of the same molecule?
Answer: 13 (43) n (%)

Question: What about the “Best overall response: HI” value ([1]; Total, N = 30) of the same molecule?
Answer: 0 n (%)

Question: And the “Best overall response: Not evaluable” value ([1]; Total, N = 30)?
Answer: 7 (23) n (%)

Question: What about the “Best overall response: PR” value ([1]; Total, N = 30) of the same molecule?
Answer: 0 n (%)

Question: And the “Best overall response: SD” value ([1]; Total, N = 30)?
Answer: 9 (30) n (%)

Question: What about the “Best overall response: SD lasting <8 weeks” value ([1]; Total, N = 30) of the same molecule?
Answer: 5 (17) n (%)

Question: And the “Best overall response: SD lasting ⩾8 weeks” value ([1]; Total, N = 30)?
Answer: 4 (13%) n (%) and 4 (13) n (%)

Question: What about the “Best overall response: mCR” value ([1]; Total, N = 30) of the same molecule?
Answer: 1 (3%) n (%) and 1 (3) n (%)

Question: What about the “Overall response rate (CR + mCR + PR)” value ([1]; Total, N = 30) of the same molecule?
Answer: 1 (3) n (%)

Question: And the “Patients meeting CBR criteria” value ([1]; Total, N = 30)?
Answer: 17%

Question: What about the Patients not evaluable ([1]; Total, N = 30) of the same molecule?
Answer: 23%

Question: And the “Patients with disease progression while on study treatment” value ([1]; Total, N = 30)?
Answer: 43%

Question: What about the “Duration of mCR” value ([1]; one patient with MDS, 300-mg cohort) of the same molecule?
Answer: 245 days

Question: And the “Died (during the study)” value ([2]; 300 mg, n = 17)?
Answer: 14 (82%) n (%)

Question: And the “GSK3326595-related TEAE: AE leading to study treatment withdrawn” value ([2]; 300 mg, n = 17)?
Answer: 2 (12) n (%)

Question: What about the “GSK3326595-related TEAE: Anemia” value ([2]; 300 mg, n = 17) of the same molecule?
Answer: 2 (12) n (%)

Question: And the “GSK3326595-related TEAE: Any SAE” value ([2]; 300 mg, n = 17)?
Answer: 3 (18) n (%)

Question: What about the “GSK3326595-related TEAE: Any TEAEs” value ([2]; 300 mg, n = 17) of the same molecule?
Answer: 13 (76) n (%)

Question: And the “GSK3326595-related TEAE: Any grade 3/4 TEAE” value ([2]; 300 mg, n = 17)?
Answer: 8 (47%) n (%) and 8 (47) n (%)

Question: What about the “GSK3326595-related TEAE: Decreased appetite” value ([2]; 300 mg, n = 17) of the same molecule?
Answer: 3 (18) n (%)

Question: What about the “GSK3326595-related TEAE: Decreased platelet count” value ([2]; 300 mg, n = 17) of the same molecule?
Answer: 5 (29) n (%)

Question: What about the “GSK3326595-related TEAE: Dysgeusia” value ([2]; 300 mg, n = 17) of the same molecule?
Answer: 4 (24) n (%)

Question: What about the “GSK3326595-related TEAE: Fatal SAE” value ([2]; 300 mg, n = 17) of the same molecule?
Answer: 1 (6) n (%)

Question: What about the “GSK3326595-related TEAE: Fatigue” value ([2]; 300 mg, n = 17) of the same molecule?
Answer: 2 (12) n (%)

Question: And the “GSK3326595-related TEAE: Nausea” value ([2]; 300 mg, n = 17)?
Answer: 4 (24) n (%)

Question: What about the “GSK3326595-related TEAE: Neutrophil count decreased” value ([2]; 300 mg, n = 17) of the same molecule?
Answer: 2 (12) n (%)

Question: And the “GSK3326595-related TEAE: Thrombocytopenia” value ([2]; 300 mg, n = 17)?
Answer: 2 (12) n (%)

Question: And the “TEAE: AE leading to dose interruption” value ([2]; 300 mg, n = 17)?
Answer: 10 (59) n (%)

Question: What about the “TEAE: AE leading to dose reduction” value ([2]; 300 mg, n = 17) of the same molecule?
Answer: 1 (6) n (%)

Question: What about the “TEAE: AE leading to study treatment withdrawn” value ([2]; 300 mg, n = 17) of the same molecule?
Answer: 3 (18) n (%)

Question: And the “TEAE: Anemia” value ([2]; 300 mg, n = 17)?
Answer: 7 (41) n (%)

Question: And the “TEAE: Any AE” value ([2]; 300 mg, n = 17)?
Answer: 17 (100) n (%)

Question: And the “TEAE: Any SAE” value ([2]; 300 mg, n = 17)?
Answer: 12 (71) n (%)

Question: And the “TEAE: Decreased appetite” value ([2]; 300 mg, n = 17)?
Answer: 4 (24) n (%)

Question: And the “TEAE: Decreased platelet count” value ([2]; 300 mg, n = 17)?
Answer: 8 (47) n (%)

Question: What about the “TEAE: Diarrhea” value ([2]; 300 mg, n = 17) of the same molecule?
Answer: 7 (41) n (%)

Question: What about the “TEAE: Dysgeusia” value ([2]; 300 mg, n = 17) of the same molecule?
Answer: 7 (41) n (%)

Question: What about the “TEAE: Dyspnea” value ([2]; 300 mg, n = 17) of the same molecule?
Answer: 6 (35) n (%)

Question: And the “TEAE: Fatal SAE” value ([2]; 300 mg, n = 17)?
Answer: 5 (29%) n (%) and 5 (29) n (%)

Question: And the “TEAE: Fatigue” value ([2]; 300 mg, n = 17)?
Answer: 6 (35) n (%)

Question: What about the “TEAE: Nausea” value ([2]; 300 mg, n = 17) of the same molecule?
Answer: 5 (29) n (%)

Question: And the “Died (during the study)” value ([2]; 400 mg, n = 13)?
Answer: 11 (85%) n (%)

Question: And the “GSK3326595-related TEAE: AE leading to study treatment withdrawn” value ([2]; 400 mg, n = 13)?
Answer: 0 n (%)

Question: And the “GSK3326595-related TEAE: Anemia” value ([2]; 400 mg, n = 13)?
Answer: 1 (8) n (%)

Question: What about the “GSK3326595-related TEAE: Any SAE” value ([2]; 400 mg, n = 13) of the same molecule?
Answer: 3 (23) n (%)

Question: And the “GSK3326595-related TEAE: Any TEAEs” value ([2]; 400 mg, n = 13)?
Answer: 9 (69) n (%)

Question: And the “GSK3326595-related TEAE: Any grade 3/4 TEAE” value ([2]; 400 mg, n = 13)?
Answer: 5 (38%) n (%) and 5 (38) n (%)

Question: And the “GSK3326595-related TEAE: Decreased appetite” value ([2]; 400 mg, n = 13)?
Answer: 1 (8) n (%)

Question: And the “GSK3326595-related TEAE: Decreased platelet count” value ([2]; 400 mg, n = 13)?
Answer: 3 (23) n (%)

Question: And the “GSK3326595-related TEAE: Dysgeusia” value ([2]; 400 mg, n = 13)?
Answer: 3 (23) n (%)

Question: And the “GSK3326595-related TEAE: Fatal SAE” value ([2]; 400 mg, n = 13)?
Answer: 0 n (%)

Question: What about the “GSK3326595-related TEAE: Fatigue” value ([2]; 400 mg, n = 13) of the same molecule?
Answer: 4 (31) n (%)

Question: What about the “GSK3326595-related TEAE: Nausea” value ([2]; 400 mg, n = 13) of the same molecule?
Answer: 2 (15) n (%)

Question: And the “GSK3326595-related TEAE: Neutrophil count decreased” value ([2]; 400 mg, n = 13)?
Answer: 2 (15) n (%)

Question: And the “GSK3326595-related TEAE: Thrombocytopenia” value ([2]; 400 mg, n = 13)?
Answer: 1 (8) n (%)
